Counter-ions that a name gives are not always drawn. The source made the active and inactive calls. No cut-off for these calls is given here.
Columns and labels:
[1] = target: T1, Prostaglandin G/H synthase 1 (Ovis aries, UniProt P05979); test: Inhibition of ovine COX-1 using arachidonic acid as substrate in presence of hemin by TMPD reagent-based colorimetry
T1 sequence (P05979 whole entry): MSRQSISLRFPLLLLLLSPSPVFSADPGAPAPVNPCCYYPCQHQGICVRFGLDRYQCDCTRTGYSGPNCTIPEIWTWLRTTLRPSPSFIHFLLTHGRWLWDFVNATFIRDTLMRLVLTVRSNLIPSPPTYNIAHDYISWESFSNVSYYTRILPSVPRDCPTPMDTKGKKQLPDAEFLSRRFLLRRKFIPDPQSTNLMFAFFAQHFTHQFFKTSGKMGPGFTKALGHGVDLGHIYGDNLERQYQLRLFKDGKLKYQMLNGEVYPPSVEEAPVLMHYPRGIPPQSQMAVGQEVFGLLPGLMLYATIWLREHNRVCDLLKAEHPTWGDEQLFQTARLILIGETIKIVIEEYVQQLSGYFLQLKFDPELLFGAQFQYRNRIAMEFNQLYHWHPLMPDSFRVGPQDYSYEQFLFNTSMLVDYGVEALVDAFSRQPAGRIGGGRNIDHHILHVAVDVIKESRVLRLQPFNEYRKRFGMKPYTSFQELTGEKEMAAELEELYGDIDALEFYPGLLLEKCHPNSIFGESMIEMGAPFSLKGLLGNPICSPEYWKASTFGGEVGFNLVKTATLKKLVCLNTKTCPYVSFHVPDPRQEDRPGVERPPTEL

[2] = target: T2, Polyunsaturated fatty acid 5-lipoxygenase (Homo sapiens, UniProt P09917); test: Inhibition of 5-LOX (unknown origin) using arachidonic acid as substrate preincubated for 5 mins followed by substrate addition measured after 10 mins by spectrophotometry
T2 sequence (P09917 whole entry): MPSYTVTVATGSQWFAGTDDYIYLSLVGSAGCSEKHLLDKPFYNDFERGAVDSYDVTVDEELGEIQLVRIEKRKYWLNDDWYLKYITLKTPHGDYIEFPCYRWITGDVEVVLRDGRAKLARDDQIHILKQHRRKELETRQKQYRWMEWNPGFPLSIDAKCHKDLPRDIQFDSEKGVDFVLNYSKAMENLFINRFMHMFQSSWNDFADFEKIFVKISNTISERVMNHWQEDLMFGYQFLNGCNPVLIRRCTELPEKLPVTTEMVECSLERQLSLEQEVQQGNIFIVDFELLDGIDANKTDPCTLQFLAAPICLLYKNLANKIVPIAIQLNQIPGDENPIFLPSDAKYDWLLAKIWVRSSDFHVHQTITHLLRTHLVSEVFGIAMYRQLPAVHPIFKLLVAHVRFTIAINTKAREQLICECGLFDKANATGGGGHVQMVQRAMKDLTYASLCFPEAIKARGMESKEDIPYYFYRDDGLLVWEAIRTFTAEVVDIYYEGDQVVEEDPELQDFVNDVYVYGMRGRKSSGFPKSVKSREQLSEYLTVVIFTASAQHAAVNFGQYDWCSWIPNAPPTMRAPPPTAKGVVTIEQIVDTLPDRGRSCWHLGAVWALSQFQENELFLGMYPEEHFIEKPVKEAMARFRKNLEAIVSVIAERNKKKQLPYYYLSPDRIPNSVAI

[3] = tested on: Rattus norvegicus; test: Anti-inflammatory activity in arachidonic acid-induced paw edema Wistar rat model assessed as swelling thickness of paw at 10 mg/kg, po measured after 1 hr by digital vernier caliper (reference value: 6.51 +/- 0.37 millimeter); type: functional
[4] = tested on: Rattus norvegicus; test: Anti-inflammatory activity in arachidonic acid-induced paw edema Wistar rat model assessed as protection against swelling thickness of paw at 10 mg/kg, po measured after 1 hr by digital vernier caliper (reference value: 0 %); type: functional
[5] = tested on: Rattus norvegicus; test: Cardio-protective activity in ISO-treated Wistar rat assessed as decrease in serum LDH level at 10 mg/kg, po; type: functional, organism-based
Summary of the method: (§1)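 Rats (n = 6/group) given ISO 100 mg kg−1 s.c., then oral test compound in 0.3% CMC; vehicle controls. Retro-orbital blood, serum separated at 4000 rpm, 4 °C, 10 min; LDH and CK-MB by commercial kits; mean ± SD.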

[6] = tested on: Rattus norvegicus; test: Cardio-protective activity in ISO-treated Wistar rat assessed as decrease in serum CK-MB level at 10 mg/kg, po; type: functional, organism-based; summary of the method: as §1
[7] = tested on: A549; test: Cytotoxicity against human A549 cells assessed as growth inhibition incubated for 48 hrs by SRB assay; conditions: A549, 48 h
[8] = tested on: COLO 205; test: Cytotoxicity against human COLO 205 cells assessed as growth inhibition incubated for 48 hrs by SRB assay; conditions: COLO 205, 48 h
[9] = tested on: MIA PaCa-2; test: Cytotoxicity against human MIA PaCa-2 cells assessed as growth inhibition incubated for 48 hrs by SRB assay; conditions: MIA PaCa-2, 48 h

| SMILES | IC50 [1] [µM] | IC50 [2] [µM] | further results |
| --- | --- | --- | --- |
| COc1ccc(-c2nnc(CN3CCN(C(c4ccccc4)c4ccc(Cl)cc4)CC3)o2)cc1 (configuration not stated) | 34.5 | 10.3 |  |
| FC(F)(F)Oc1ccc(-c2nnc(CN3CCN(C(c4ccccc4)c4ccc(Cl)cc4)CC3)o2)cc1 (configuration not stated) | 27.9 | 9.4 |  |
| Oc1cccc(-c2nnc(CN3CCN(C(c4ccccc4)c4ccc(Cl)cc4)CC3)o2)c1 (configuration not stated) | 36.3 | 20.3 |  |
| O=[N+]([O-])c1cc(-c2nnc(CN3CCN(C(c4ccccc4)c4ccc(Cl)cc4)CC3)o2)ccc1Cl (configuration not stated) | 38.5 | 11.2 |  |
| O=[N+]([O-])c1ccccc1-c1nnc(CN2CCN(C(c3ccccc3)c3ccc(Cl)cc3)CC2)o1 (configuration not stated) | 29.9 | 13.5 |  |
| Cc1cccc(-c2nnc(CN3CCN(C(c4ccccc4)c4ccc(Cl)cc4)CC3)o2)c1 (configuration not stated) | 30.7 | 9.89 |  |
| CC(c1cc2ccccc2s1)N(O)C(N)=O (configuration not stated) [ZILEUTON] |  |  | Activity [3]: 3.39 mm; Activity [4]: 47.95% |
| N#Cc1cccc(-c2nnc(CN3CCN(C(c4ccccc4)c4ccc(Cl)cc4)CC3)o2)c1 (configuration not stated) | 23 | 15 |  |
| Fc1ccc(-c2nnc(CN3CCN(C(c4ccccc4)c4ccc(Cl)cc4)CC3)o2)c(F)c1 (configuration not stated) | 34.8 | 9.33 |  |
| Clc1ccc(C(c2ccccc2)N2CCN(Cc3nnc(-c4cccc(Cl)c4)o3)CC2)cc1 (configuration not stated) | 32 | 16.2 |  |
| Clc1ccc(C(c2ccccc2)N2CCN(Cc3nnc(-c4ccccc4)o3)CC2)cc1 (configuration not stated) | 38.4 | 9.81 |  |
| Oc1ccc(-c2nnc(CN3CCN(C(c4ccccc4)c4ccc(Cl)cc4)CC3)o2)cc1 (configuration not stated) | 36.3 | 10.8 |  |
| Clc1ccc(C(c2ccccc2)N2CCN(Cc3nnc(-c4ccc(Cl)cc4Cl)o3)CC2)cc1 (configuration not stated) | 30.3 | 14.4 |  |
| Fc1ccc(-c2nnc(CN3CCN(C(c4ccccc4)c4ccc(Cl)cc4)CC3)o2)cc1 (configuration not stated) | 34.2 | 11.6 |  |
| O=[N+]([O-])c1cc(-c2nnc(CN3CCN(C(c4ccccc4)c4ccc(Cl)cc4)CC3)o2)cc([N+](=O)[O-])c1 (configuration not stated) | 37.7 | 18 |  |
| Cc1ccc(-c2nnc(CN3CCN(C(c4ccccc4)c4ccc(Cl)cc4)CC3)o2)cc1 (configuration not stated) | 32.1 | 18.1 |  |
| N#Cc1ccc(-c2nnc(CN3CCN(C(c4ccccc4)c4ccc(Cl)cc4)CC3)o2)cc1 (configuration not stated) | 25.5 | 13.5 |  |
| Cc1ccc(-c2cc(C(F)(F)F)nn2-c2ccc(S(N)(=O)=O)cc2)cc1 [CELECOXIB] |  |  | Activity [3]: 1.79 mm; Activity [4]: 72.59%; Activity [5]: inactive; Activity [6]: inactive |
| COc1cccc2c1C(=O)c1c(O)c3c(c(O)c1C2=O)C[C@@](O)(C(=O)CO)C[C@@H]3O[C@H]1C[C@H](N)[C@H](O)[C@H](C)O1 [DOXORUBICIN HYDROCHLORIDE] |  |  | GI50 [7]: 0.077 µM; GI50 [8]: 0.1 µM; GI50 [9]: 0.002 µM |
| FC(F)(F)c1ccc(-c2nnc(CN3CCN(C(c4ccccc4)c4ccc(Cl)cc4)CC3)o2)cc1 (configuration not stated) | 27 | 13.7 |  |
| Fc1cc(F)c(-c2nnc(CN3CCN(C(c4ccccc4)c4ccc(Cl)cc4)CC3)o2)cc1F (configuration not stated) | 32.7 | 19.9 |  |
| COc1cccc(-c2nnc(CN3CCN(C(c4ccccc4)c4ccc(Cl)cc4)CC3)o2)c1 (configuration not stated) | 36.3 | 15.3 |  |

From ChEMBL document CHEMBL6134766, “Design, synthesis, and evaluation of benzhydrylpiperazine-based novel dual COX-2/5-LOX inhibitors with anti-inflammatory and anti-cancer activity” (RSC Med Chem, 2025)
